Results published in ChEMBL document CHEMBL5303300, “EUbOPEN Chemogenomics Library - Multiplex” (2023).
Values joined by “and” are separate entries in the source; they are usually repeats but may differ in a detail not shown here. Identical values can stand only once. *1 amine or outer side, *2 acyl side, *3 side chain or, on linkers, in order; H or OH if unused. Where a SMILES comes first, the peptide text is derived from it. Bridges are numbered along the chain shown (N, C = ends). Roman numbers before positions name the chains, in order. [ ]: non-standard residue; d: D form. Hexamethylenediamine = C(CCCN[*:2])CCN[*:1]; Dip = N[C@H](C(=O)O)C(c1ccccc1)c1ccccc1; Chg = N[C@H](C(=O)O)C1CCCCC1; NMeA = CN[C@@H](C)C(=O)O

System: U2OS
Test: Multiplex assay against U2OS
Format: toxicity, cell-based
Details: human, number of replicates 2
How it was run: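 Hoechst33342, BioTracker Green Microtubule Cytoskeleton Dye, MitoTracker Red and Annexin V Alexa Fluor 680 were added to live cells at seeding, and imaging on a CQ1 microscope at 37°C and 5% CO2 followed compound addition. Gating by CellPathfinder machine learning separated cells into Hoechst high-intensity objects or normal cells, then normal cells into healthy, pyknosed or fragmented nuclei, then pyknosed cells into mitotic or apoptotic. Per cents of healthy-nucleus cells are reported for the tubulin, mitochondrial-mass and membrane-permeability phenotypes.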

[1] = 12 h, 1 µM, compound concentration 1 uM
[2] = 12 h, 10 µM, compound concentration 10 uM
[3] = 24 h, 1 µM, compound concentration 1 uM
[4] = 24 h, 10 µM, compound concentration 10 uM
[5] = 48 h, 1 µM, compound concentration 1 uM
[6] = 48 h, 10 µM, compound concentration 10 uM

CN[C@@H](C)C(=O)N[C@H](C(=O)N1CCC[C@H]1C(=O)N[C@H](C(=O)NCCCCCCNC(=O)[C@@H](NC(=O)[C@@H]1CCCN1C(=O)[C@@H](NC(=O)[C@H](C)NC)C1CCCCC1)C(c1ccccc1)c1ccccc1)C(c1ccccc1)c1ccccc1)C1CCCCC1 (I: H-[NMeA][Chg]P[Dip] / II: H-[NMeA][Chg]P[Dip]; linker I:C-II:C via Hexamethylenediamine)
Population Apoptotic (%) [1]: 75% and 38%
Population Healthy Nuclei (%) [1]: 41% and 84%
Population Hoechst High Intensity Objects (%) [1]: 0%
Population Membrane Permeable-Phenotype (%) [1]: 0%
Population Mitochondria Different-Phenotype (%) [1]: 0%
Population Mitotic Cells (%) [1]: 25% and 61%
Population Normal (%) [1]: 100%
Population Pyknosed Nuclei (%) [1]: 7% and 12%
Population Tubulin-Different-Phenotype (%) [1]: 36% and 78%
Total Cell Count [1]: 53 and 104
Population Apoptotic (%) [2]: 90% and 91%
Population Healthy Nuclei (%) [2]: 62% and 56%
Population Hoechst High Intensity Objects (%) [2]: 1% and 0%
Population Membrane Permeable-Phenotype (%) [2]: 10% and 0%
Population Mitochondria Different-Phenotype (%) [2]: 20% and 19%
Population Mitotic Cells (%) [2]: 9% and 8%
Population Normal (%) [2]: 98% and 100%
Population Pyknosed Nuclei (%) [2]: 31% and 21%
Population Tubulin-Different-Phenotype (%) [2]: 57% and 22%
Population Apoptotic (%) [3]: 62% and 52%
Population Healthy Nuclei (%) [3]: 47% and 89%
Population Hoechst High Intensity Objects (%) [3]: 0%
Population Membrane Permeable-Phenotype (%) [3]: 9% and 0%
Population Mitochondria Different-Phenotype (%) [3]: 0%
Population Mitotic Cells (%) [3]: 37% and 47%
Population Normal (%) [3]: 100%
Population Pyknosed Nuclei (%) [3]: 12% and 9%
Total Cell Count [3]: 65 and 175
Population Apoptotic (%) [4]: 77% and 80%
Population Fragmented Nuclei (%) [4]: 9%
Population Healthy Nuclei (%) [4]: 54% and 58%
Population Hoechst High Intensity Objects (%) [4]: 0%
Population Membrane Permeable-Phenotype (%) [4]: 11% and 8%
Population Mitotic Cells (%) [4]: 22% and 19%
Population Normal (%) [4]: 100% and 99%
Population Pyknosed Nuclei (%) [4]: 35% and 32%
Population Tubulin-Different-Phenotype (%) [4]: 23% and 47%
Population Apoptotic (%) [5]: 78% and 74%
Population Healthy Nuclei (%) [5]: 45% and 79%
Population Hoechst High Intensity Objects (%) [5]: 0%
Population Membrane Permeable-Phenotype (%) [5]: 9% and 2%
Population Mitochondria Different-Phenotype (%) [5]: 4% and 0%
Population Mitotic Cells (%) [5]: 21% and 25%
Population Normal (%) [5]: 100%
Population Pyknosed Nuclei (%) [5]: 20% and 12%
Population Tubulin-Different-Phenotype (%) [5]: 33% and 81%
Population Apoptotic (%) [6]: 94% and 76%
Population Fragmented Nuclei (%) [6]: 7% and 14%
Population Healthy Nuclei (%) [6]: 63% and 52%
Population Hoechst High Intensity Objects (%) [6]: 0%
Population Membrane Permeable-Phenotype (%) [6]: 9% and 10%
Population Mitochondria Different-Phenotype (%) [6]: 7% and 8%
Population Normal (%) [6]: 99% and 100%
Population Pyknosed Nuclei (%) [6]: 28% and 33%
Population Tubulin-Different-Phenotype (%) [6]: 50% and 34%

COC(=O)Nc1nc2c(s1)-c1c(c(-c3cccnc3)nn1-c1ccc(C3(N(C)C)CC3)cc1)CC2.Cl.Cl
Population Apoptotic (%) [1]: 100% and 85%
Population Healthy Nuclei (%) [1]: 44% and 73%
Population Hoechst High Intensity Objects (%) [1]: 0%
Population Mitochondria Different-Phenotype (%) [1]: 3% and 12%
Population Mitotic Cells (%) [1]: 0% and 14%
Population Normal (%) [1]: 100% and 99%
Population Pyknosed Nuclei (%) [1]: 4% and 13%
Population Tubulin-Different-Phenotype (%) [1]: 51% and 39%
Population Apoptotic (%) [2]: 58% and 63%
Population Fragmented Nuclei (%) [2]: 96% and 73%
Population Hoechst High Intensity Objects (%) [2]: 0%
Population Membrane Permeable-Phenotype (%) [2]: 28% and 26%
Population Mitochondria Different-Phenotype (%) [2]: 7% and 15%
Population Mitotic Cells (%) [2]: 41% and 36%
Population Normal (%) [2]: 100% and 99%
Population Pyknosed Nuclei (%) [2]: 1% and 6%
Population Tubulin-Different-Phenotype (%) [2]: 32% and 49%
Total Cell Count [2]: 1083 and 863
Population Apoptotic (%) [3]: 83% and 77%
Population Healthy Nuclei (%) [3]: 31% and 74%
Population Hoechst High Intensity Objects (%) [3]: 0% and 1%
Population Membrane Permeable-Phenotype (%) [3]: 5%
Population Mitochondria Different-Phenotype (%) [3]: 0% and 16%
Population Mitotic Cells (%) [3]: 16% and 22%
Population Normal (%) [3]: 100% and 98%
Population Pyknosed Nuclei (%) [3]: 9% and 17%
Population Tubulin-Different-Phenotype (%) [3]: 55% and 39%
Population Apoptotic (%) [4]: 75% and 71%
Population Fragmented Nuclei (%) [4]: 96% and 74%
Population Hoechst High Intensity Objects (%) [4]: 0%
Population Membrane Permeable-Phenotype (%) [4]: 25% and 13%
Population Mitochondria Different-Phenotype (%) [4]: 21% and 20%
Population Mitotic Cells (%) [4]: 25% and 28%
Population Normal (%) [4]: 99%
Population Pyknosed Nuclei (%) [4]: 1% and 8%
Population Tubulin-Different-Phenotype (%) [4]: 40% and 45%
Total Cell Count [4]: 1253 and 958
Population Apoptotic (%) [5]: 85% and 76%
Population Healthy Nuclei (%) [5]: 31% and 63%
Population Hoechst High Intensity Objects (%) [5]: 0%
Population Membrane Permeable-Phenotype (%) [5]: 19% and 10%
Population Mitochondria Different-Phenotype (%) [5]: 9% and 14%
Population Mitotic Cells (%) [5]: 14% and 23%
Population Normal (%) [5]: 100% and 99%
Population Pyknosed Nuclei (%) [5]: 10% and 28%
Population Tubulin-Different-Phenotype (%) [5]: 66% and 45%
Population Apoptotic (%) [6]: 66% and 70%
Population Fragmented Nuclei (%) [6]: 95% and 76%
Population Hoechst High Intensity Objects (%) [6]: 0%
Population Membrane Permeable-Phenotype (%) [6]: 13% and 23%
Population Mitochondria Different-Phenotype (%) [6]: 13% and 26%
Population Mitotic Cells (%) [6]: 33% and 30%
Population Normal (%) [6]: 100% and 99%
Population Pyknosed Nuclei (%) [6]: 2% and 10%
Population Tubulin-Different-Phenotype (%) [6]: 50% and 51%
Total Cell Count [6]: 1346 and 1010
